Fewer inactive variants are shown than the library holds.
B1: tRNA (parent)
chain: GUUCCGUUGGCGUAAUGGUAACGCGUCUCCCUCCUAAGGAGAAGACUGCGGGUUCGAGUCCCGUACGGAACG

Variants of: B1
Test: yeast fitness relative to wild type (ratio to wild type); higher = fitter; tRNA-Arg(CCU), competitive growth, 37 C, YPD
Outline: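 Amplicons of the tRNA-Arg(CCU) gene were sequenced, 100-nucleotide paired-end, from the start population and from each end population of a pooled yeast competition. The competition, in six parallel replicates, lasted 24 hours in YPD at 37°C. Fitness relative to wild type was calculated from changes in genotype frequencies. Genotypes had to have ≥ 100 starting reads, and estimates < 0.5 were set to 0.5.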

Variant	yeast fitness
U16A G17U G18C G48C	0.764
U16A U19A A45G	0.652
U16C A21G A40G A57C	≤ 0.5
U16C A40U A65C	0.626
U16C A21G A40C A42U C46U C49U G51A A70G	≤ 0.5
U16A U32A A40C G63C U64A C66G	≤ 0.5
U16A U47C G63A	0.869
U16A U28A A45U C49A C66U	≤ 0.5
U16A G25A U32C	0.889
U16C A21C C49A A57G G58A C66U G68A	≤ 0.5
U16A G23A C29U C34G	0.734
U16A U28A C49A	≤ 0.5
U16A U28A C49G	≤ 0.5
U16A U26C A70U	0.558
U16C A40U	0.789
U16C A40C	0.923
U16C A20G G52A	≤ 0.5
U16C A43C U54A	≤ 0.5
U16C A45U C49U G51A A57C C60G	≤ 0.5
U16C A21U C62U	≤ 0.5
U16C A42G G58A	0.52
U16A G23C C29U G58A	≤ 0.5
U16A C55U C61G A65G	≤ 0.5
U16A U32G	0.684

Variant	yeast fitness
U16A G41C	0.668
U16A G23C U26A C29U A42U G48A	0.557
U16A U19A C46U	1
U16C	1.01
U16C A36C A37U	≤ 0.5
U16C A57U C66U	0.531
U16A U28G G67A	0.752
U16A G18C G39A G52A	≤ 0.5
U16A G17A C22G	0.578
U16C A43C U54A C55U C60U G68A	≤ 0.5
U16C A21C G41A G56A	≤ 0.5
U16A G63C A65G	≤ 0.5
U16A U28A C62U	≤ 0.5
U16A U47A	0.825
U16C A43C	1.01
U16A G17A A57G C66U	≤ 0.5
U16A G39A A42G C55A C62U	≤ 0.5
U16C A36U G44C A65C	≤ 0.5
U16C A40U A70U	0.683
U16A G18C G50A A57C	≤ 0.5
U16A G58C C61A	≤ 0.5
U16A U47G G48C	0.536
U16A U35C A45G G56C G63C	≤ 0.5
U16C A40U G67A	0.536

Variant	yeast fitness
U16A U64C C66U	0.68
U16A U28C A69C	0.758
U16C A20U	0.889
U16C A20C	0.995
U16C A20G	0.976
U16A C60A	0.668
U16C A37C A42G G56C	≤ 0.5
U16A U64C	0.929
U16C A21C G41A	≤ 0.5
U16C A21U A43U C61A	≤ 0.5
U16C A21C A37G U54C C55A	≤ 0.5
U16C A65C	0.955
U16C A65G	0.95
U16A C61G	0.631
U16A C61U	1.02
U16A C55A A70U	0.542
U16A G23C C29U C31G U47A	≤ 0.5
U16C A43U G48C C60G	≤ 0.5
U16A G18A C31U A69C	≤ 0.5
U16A U19G C33U A40C G41A A43C C60U C61G	≤ 0.5
U16C A20U G25C C60A	≤ 0.5
U16A U26A	0.974
U16A G23A C29U C34G G58A	≤ 0.5
U16A C55A C61A	≤ 0.5

Variant	yeast fitness
U16A U26C C30A	≤ 0.5
U16A G18A C31G	0.527
U16A G25A U28A	≤ 0.5
U16A U19A A43C G56A	≤ 0.5
U16A G23C U32C C33U	≤ 0.5
U16A U35C C61G A65G	≤ 0.5
U16C A20C A21U C27G A42U	≤ 0.5
U16C A20G C29U C62U	≤ 0.5
U16A G18U C29G C30G C46G	≤ 0.5
U16A U28A C60G C61A G63A	≤ 0.5
U16A U28C C33G A36U	≤ 0.5
U16C A20C C27U	0.662
U16A G23C C29U C31G A57C	≤ 0.5
U16C A40U A57C C66U	≤ 0.5
U16A G63A G67C	≤ 0.5
U16C A42U G63C	≤ 0.5
U16C A37G C61G A69G	0.687
U16A G25C C46G	1.07
U16A U28G U47G U54A	0.56
U16A U28G C66U	≤ 0.5
U16A U59A C62U	≤ 0.5
U16A G56A A69C	0.753
U16C A20G U32C	0.684
U16A G18A	0.846

Variant	yeast fitness
U16A G48A C61U	0.706
U16A C55G	0.54
U16C A40U A57C	≤ 0.5
U16A G68U	0.837
U16A G68A	1.08
U16A G68A A70C	0.606
U16A U19C G56A	0.68
U16A U28A	0.636
U16A U53G C62G	≤ 0.5
U16A G18C A20G C22U A65C	≤ 0.5
U16A U28C G38C G39A	≤ 0.5
U16A U26C C31A C33A U35C U47A	≤ 0.5
U16A G23C C29G G50A A65G	0.751
U16A G50A	0.899
U16C A42C	0.93
U16C A42U	0.969
U16A C60U U64C A65C	≤ 0.5
U16A U28A C46G C49A A69U	≤ 0.5
U16A U47C A65U	0.727
U16A G38C	0.749
U16C A21G A70C	0.725
U16A U19A C46U U64C	0.74
U16A G23C	0.699
U16A G39A C60G A70G	≤ 0.5

Variant	yeast fitness
U16C A36G	1.03
U16A U19C C33G A43G U54A	≤ 0.5
U16A G18C U35A C55G A69G	0.64
U16A G48C C66U	0.705
U16C A37C C55G A69U	≤ 0.5
U16C A40U U47A	0.532
U16A U47C C66U	0.893
U16A G18C A36G G48C	≤ 0.5
U16A U32C A37U C49G	0.516
U16A U54C C55G	≤ 0.5
U16C A43C U54A C60U G68A	0.55
U16A G38A A65G C66G	≤ 0.5
U16A C62G	0.867
U16C A21C C31A A37G C55A	≤ 0.5
U16A C61G C66G	≤ 0.5
U16A G17A C33A G38C A43G U53C	≤ 0.5
U16A U47C A69U	0.91
U16A G18C A20G C22U G58C C61A	≤ 0.5
U16A U19C C46A A57G C61A A70C	0.656
U16A G67C	0.769
U16A G18A C31U C66U	≤ 0.5
U16A G52A	0.827
U16A U28C G38C G39A A70G	≤ 0.5
U16A G50C U54G A69C	≤ 0.5

Variant	yeast fitness
U16A G58A	0.859
U16A G63C	0.676
U16A G39A C46G	0.695
U16A G25C	0.974
U16A C55A G68A	≤ 0.5
U16C A36G G50A	0.594
U16A G52A A70C	≤ 0.5
U16A G17C C61G A70C	≤ 0.5
U16C A37C G67A	0.553
U16A C61G A65G	≤ 0.5
U16C A57G	0.925
U16C A57C	0.674
U16C A21C G41C A43C C66G A70U	≤ 0.5
U16A G17A C22G C49U C61U G68C	≤ 0.5
U16A G18U A37C C60A A70G	≤ 0.5
U16A C66A	0.653
U16A U28A U64C	0.568
U16C A21U C29A U35A A43U C62U G68C	≤ 0.5
U16C A43U G51C A57C C60G G67A	≤ 0.5
U16A G39A A42G C55A C62A C66U	0.528
U16C A45C C60G	≤ 0.5
U16C A20U G25C	≤ 0.5
U16C A40U G50U	≤ 0.5

Source: the RNAGym collection of RNA variant scans (doi:10.1126/science.aae0568)
